TCR CD3 inh: human TCR-CD3 binding inhibition; TAMRA-labeled TCR probe fluorescence, biochemical; inhibition, % at 9.4 µM; 360,000 compounds, 0.37% hits; in the data active = inhibition above about 19%;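 note: recombinant mutant TCR 2C K166C tagged with TAMRA read by polarization; 0% = receptor in buffer alone and 100% = receptor with positive control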
PRMT1 inh: blocks human protein arginine methyltransferase 1. AID 652257. 370,000 compounds, 1.3% hits. Q99873. recombinant PRMT1, activity-based probe fluorescence polarization. inhibition, % at 2.79 µM;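 active = inhibition above about 21% made by adding two undisclosed values, limit read from the data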
HTRA1 inhibitor: HTRA1 (human) protease inhibition; Q92743; recombinant HTRA1, FP-rhodamine activity-based probe, fluorescence polarization; inhibition, % at 5.96 µM; 340,000 compounds, 0.5% hits; in the data active = inhibition above about 36%;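 note: 0% = enzyme with DMSO and 100% = wells lacking enzyme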
SIAE primary: blocks human sialic acid acetylesterase | Q9HAT2 | SIAE FP-Rh probe binding, fluorescence polarization | inhibition, % at 9.66 µM | 370,000 compounds, 0.69% hits | AID 1053197;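 active = inhibition above a cutoff: mean of compounds within the control limits plus 3 SD of those, cut at about 17% in these data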;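 note: 0% = plate median of compound wells and 100% = probe without SIAE protein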
Target sequence (Q9HAT2 whole entry, looked up): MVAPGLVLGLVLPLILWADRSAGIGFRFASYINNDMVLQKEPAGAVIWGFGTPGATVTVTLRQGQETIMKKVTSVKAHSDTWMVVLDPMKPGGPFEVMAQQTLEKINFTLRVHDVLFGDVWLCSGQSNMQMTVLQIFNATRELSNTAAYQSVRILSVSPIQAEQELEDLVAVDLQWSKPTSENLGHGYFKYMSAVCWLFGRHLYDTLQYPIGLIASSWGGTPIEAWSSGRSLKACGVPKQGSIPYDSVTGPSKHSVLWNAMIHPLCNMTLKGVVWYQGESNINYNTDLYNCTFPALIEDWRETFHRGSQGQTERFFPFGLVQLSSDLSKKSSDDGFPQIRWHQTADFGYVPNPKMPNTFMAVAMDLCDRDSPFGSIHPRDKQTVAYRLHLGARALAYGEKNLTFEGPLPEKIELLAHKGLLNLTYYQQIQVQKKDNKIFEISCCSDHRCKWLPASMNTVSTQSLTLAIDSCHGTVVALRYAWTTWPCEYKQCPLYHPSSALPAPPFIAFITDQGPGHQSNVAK
mABHD4 FP: inhibits mouse alpha/beta hydrolase domain 4; Q8VD66; purified mABHD4, FP-Rh probe fluorescence polarization; inhibition, % at 8.92 µM; 370,000 compounds, 0.54% hits; AID 720543;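 active = inhibition exceeding the mean over every tested compound plus 3 SD, cut at about 30% in these data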;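 note: 0% = plate median of compound wells and 100% = S159A mutant with DMSO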
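Assay system: mABHD4 protein; medium: HEPES pH 7.0, NaCl, Pluronic buffer; dosing: 8.92 µM, single dose; schedule: 45 min + 60 min at 25 °C; signal: FP readout, ex 525 nm / em 598 nm; read-out: normalized percent inhibition of probe labeling; repeats: single replicate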
HTRA1 conf: HTRA1 (human) inhibition, confirmation. shares compounds with HTRA1 inhibitor. recombinant HTRA1, FP-rhodamine activity-based probe, fluorescence polarization. inhibition, % at 5.96 µM. 1,600 compounds, 66% hits;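 active = mean inhibition over three repeats above a set limit taken from the earlier primary screen, cut at about 37% in these data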;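 note: 0% = HTRA1 with DMSO and 100% = wells lacking HTRA1; inhibitors block probe binding so polarization drops and inhibition rises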
Numbers without * were called inactive; x = not tested or not shown. This is a sample that favours compounds with a hit; in the whole collection about 2.5% have one here.

SMILES	TCR CD3 inh	PRMT1 inh	HTRA1 inhibitor	SIAE primary	mABHD4 FP	HTRA1 conf
c1coc(-c2nc3ccccc3nc2-c2ccco2)c1	34*	42*	52*	25*	62*	10
CC1(C)CC(=O)C2=C(C1)N=C1c3ccccc3C(=O)C1C2c1ccc(Cl)cc1 (stereo not given)	-1	5	52*	13	6	51*
CSc1ncccc1C(=O)NC1CC(C)(C)Cc2c1cnn2-c1ccccc1C (stereo not given)	-2	-3	6	1	-2	x
CCOC(=O)C1=C(CS(=O)(=O)c2ccc(F)cc2)NC(=O)NC1c1ccc(O)c(O)c1 (stereo not given)	11	2	48*	5	10	52*
C/C(=N\Nc1nc(C)cc(C)n1)c1ccc(N2CCOCC2)cc1	2	-1	3	5	-6	x
COc1ccc(NC(=O)c2cc(C3CCCCN3S(=O)(=O)c3c(C)noc3C)on2)c(C)c1 (stereo not given)	-1	-1	x	1	-4	x
N#Cc1cc(N2CCCCC2)c([N+](=O)[O-])cc1C#N	3	-1	1	-2	5	x
Cc1ccnc(Nc2nc(-c3ccc(O)cc3O)cs2)c1	8	1	37*	10	19	44*
O=C1CCC/C(=N/Nc2ccc(Cl)cc2)C1	2	2	37*	6	18	42*
Cc1ccc(Oc2ccc(-c3nc(N)nc(N)n3)cc2)cc1C	-3	1	-54	-11	-33	x
COC(=O)CCCn1cc(CN2CC(N3CCN(C4CCN(C)CC4)CC3)CS2(=O)=O)nn1 (stereo not given)	-2	10	x	4	-1	x
CC(=O)OCC1=C(C(=O)O)N2C(=O)C(NC(=O)Cn3nc(C(F)F)c(Cl)c3C)C2SC1 (stereo not given)	5	20	-19	1	5	x
CN1CCN(c2cc(-c3cc(O)c4ncccc4c3)ccn2)CC1	-6	1	47*	4	19	62*
COc1ccc2nc(N=NC3=C(O)CC(C)(C)CC3=O)sc2c1	5	-3	53*	-4	26	58*
Oc1c(CN2CCN(c3ccccc3)CC2)cc(Br)c2cccnc12	6	0	56*	6	15	44*
CC(C)COC(=O)N1CCCCC1c1cc(C(=O)Nc2ccccc2)no1 (stereo not given)	6	-3	x	-6	-9	x
Oc1c(CNc2ccccc2)cc(COCc2ccccc2)c2cccnc12	-4	-3	49*	19*	8	15
Cc1ccc(Nc2c([N+](=O)[O-])ccc3c2=NC2(CCCCC2)N=3)cc1	-11	5	37*	17	15	75*
O=C(Oc1ccc(Cl)c2cccnc12)c1ccco1	0	2	72*	1	0	76*
O=C1c2ccccc2-c2onc3ccc(Oc4ccccc4)c1c23	-34	11	39*	-6	-31	22
O=C(c1ccc2c(c1)C(=O)N(CCCO)C2=O)c1ccc2c(c1)C(=O)N(CCCO)C2=O	-5	-1	6	2	-3	x
Cc1[nH]c2c(C)cccc2c1CCNC(=O)c1ccc2c(c1[N+](=O)[O-])C(=O)c1ccccc1C2=O	5	-4	42*	5	7	44*
CC(C)(C)c1ccc(SCCc2cccnc2)cc1	5	2	7	2	-2	x
COC(=O)C1(NC(=O)CNC(=O)OCc2ccccc2)CCCC1	2	2	-4	2	3	x
CC(=O)N1CCc2cc(Br)c(S(=O)(=O)NCc3ccc(Cl)cc3)cc21	x	0	x	0	4	x
SMILES	TCR CD3 inh	PRMT1 inh	HTRA1 inhibitor	SIAE primary	mABHD4 FP	HTRA1 conf
CCOC(=O)C1CCN(C(=O)Nc2ccc3c(c2)nc(C)n3C)CC1	-2	2	-2	-1	-1	x
CCOC(=O)N1CCN(C(=O)c2cc3sccc3n2C)CC1	2	4	6	0	4	x
CCN(CC)S(=O)(=O)c1cc(OC)ccc1N=Nc1ccc(O)c2ncccc12	-6	-5	63*	15	22	69*
COc1cc(/C=N/Nc2cccc(C)c2)cc(Br)c1O	-6	9	38*	15	11	30
CCCCN(C)CCNC(=O)CCn1nc(-c2ccc(C)cc2)ccc1=O	6	-2	4	-1	-5	x
Cc1cccc(C)c1NC(=S)NCCc1ccc(O)c(O)c1	2	10	48*	9	15	109*
CCS(=O)(=O)c1ccc(OC)c(N=Nc2ccc(O)c3ncccc23)c1	3	-2	45*	4	21	31
COc1ccc(C(=O)Nc2nc3ccccc3[nH]2)cc1OC	3	1	2	-2	4	x
CC1(OC(=O)C2CCCC2)C(=O)C=C2C=C(c3ccsc3)N(Cc3ccccc3)C=C2C1=O (stereo not given)	-3	7	38*	5	24	31
Cc1ccc(S(=O)(=O)/N=C2/NC(=O)/C(=C/c3cc([N+](=O)[O-])ccc3O)S2)cc1	-12	14	-4	-32	17	x
Cc1oc2c(O)c(O)ccc2c(=O)c1-c1cnn(-c2ccccc2)c1	10	26*	61*	5	22	92*
CC(=O)C(C(C)=O)c1c(Cl)c(O)c(O)c2c(C(=O)c3ccccc3)coc12	-2	79*	65*	-1	43*	82*
COc1ccccc1/C=C1\SC(=S)N(CCC(=O)Nc2ccc(C(=O)O)c(O)c2)C1=O	5	1	-86	-39	-89	x
c1ccc(C2CCC3(CC2)CCC3NCc2cccs2)cc1 (stereo not given)	x	2	x	-4	3	x
CCn1c(SCC(=O)Nc2ccc(N3CCOCC3)cc2)nnc1C1CC1	0	-2	-6	1	0	x
COc1ccc(NC(=O)C2Cc3c(-c4cccc(NC(C)=O)c4)ccnc3O2)cc1 (stereo not given)	-9	9	x	-5	-9	x
CC1(OC(=O)C2CCCC2)C(=O)C=C2C=C(c3ccsc3)N(c3ccccc3)C=C2C1=O (stereo not given)	-3	7	39*	6	20	32
CCCCN(C(=O)c1ccc(Cl)c(S(=O)(=O)N2CCOCC2)c1)c1c(N)n(CCC)c(=O)[nH]c1=O	13	0	2	0	-4	x
Cc1ccc(NC(=O)CN2CCN(C(=O)C3CC3)CC2)c(F)c1	-7	4	5	1	-7	x
O=C(c1ccco1)N1CCN(C(=O)c2cn(-c3ccccc3)nc2-c2ccccc2)CC1	7	-2	1	-3	2	x
N=C1CCC(=N)c2c1c(O)c1ccccc1c2O	x	x	88*	x	x	110*
N=c1c2ccccc2nc2n1CCCCCCCCCCC2	5	-6	-5	3	-1	x

Screening results from PubChem BioAssay.
